From ChEMBL document CHEMBL1143105, “Potent and selective small molecule NS3 serine protease inhibitors of Hepatitis C virus with dichlorocyclopropylproline as P2 residue” (Bioorg Med Chem, 2008) come the findings set out here.

The structures appear in SMILES notation. *1 amine or outer side, *2 acyl side, *3 side chain or, on linkers, in order; H or OH if unused. Where a SMILES comes first, the peptide text is derived from it. [ ]: non-standard residue; d: D form. The star is where a group is joined. Pro(3R,4S-CMe2) = CC1(C)[C@@H]2[C@@H](C(=O)O)NC[C@@H]21; Pro(3S,4R-CCl2) = O=C(O)[C@H]1NC[C@H]2[C@@H]1C2(Cl)Cl; X2 = O=C(C(=O)[*:2])C(CC1CCC1)N[*:1]; X1 = O=C(C(=O)[*:2])C(CC1CC1)N[*:1]; X3 = CCCC(N[*:1])C(=O)C(=O)[*:2]; Chg = N[C@H](C(=O)O)C1CCCCC1; Phg = N[C@H](C(=O)O)c1ccccc1; Tle = CC(C)(C)[C@H](N)C(=O)O; Boc = CC(C)(C)OC(=O)*

A short description of data set [1]: Inhibition of hepatitis C virus NS3 serine protease. Details: species or system Hepacivirus hominis.
The nature of data set [2]: Half life in monkey. It counts as ADME, organism-based, Macaca mulatta. To be noted: rhesus monkey, in vivo.
Data set [3] is described as follows: Oral bioavailability in monkey. It is filed as ADME, organism-based, Macaca mulatta. To be noted: rhesus monkey, in vivo.
Data set [4] can be described thus: AUC in dog at 2.2 mg/kg, iv. It is filed as ADME, organism-based, Canis lupus familiaris. Details: dose 2.2 mg/kg, route intravenous. To be noted: plasma. The gist of the method:
(§1)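 AUC is given in µM h. Compounds were tested as mixtures of two diastereomers at the P1 α-centre, with the isomer ratio varying slightly by compound.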

The nature of data set [5]: AUC in rat at 10 mg/kg, iv. It is filed as ADME, organism-based. On the set-up: dose 10 mg/kg, route intravenous. The note with it: plasma.
Data set [6] is described as follows: AUC in monkey at 2.2 mg/kg, iv. It is filed as ADME, organism-based, Macaca mulatta. The note with it: rhesus monkey, plasma. On the set-up: dose 2.2 mg/kg, route intravenous.
The nature of data set [7]: AUC in dog at 3 mg/kg, po. It counts as ADME, organism-based, Canis lupus familiaris. On the set-up: dose 3 mg/kg, route oral. To be noted: plasma. The gist of the method:
as §1

Data set [8] can be described thus: Half life in rat. The note with it: in vivo. It is filed as ADME, organism-based.
A short description of data set [9]: AUC in monkey at 3 mg/kg, po. It counts as ADME, organism-based, Macaca mulatta. On the set-up: dose 3 mg/kg, route oral. The note with it: rhesus monkey, plasma.
Data set [10] in a line: Oral bioavailability in dog. It counts as ADME, organism-based, Canis lupus familiaris. To be noted: in vivo.
Data set [11] in a line: Half life in dog. It counts as ADME, organism-based, Canis lupus familiaris. The note with it: in vivo.
A short description of data set [12]: Oral bioavailability in rat. It is filed as ADME, organism-based. To be noted: in vivo.
A short description of data set [13]: AUC in rat at 10 mg/kg, po. It counts as ADME, organism-based. Details: dose 10 mg/kg, route oral. To be noted: plasma.
The next data set has as its system Hepatitis C virus. Put plainly: Antiviral activity in hepatitis C virus by cell based replicon assay. It is filed as functional, organism-based, Hepacivirus hominis.
A short description of data set [14]: AUC in monkey at 1.5 mg/kg, po. It is filed as ADME, organism-based, Macaca mulatta. Details: dose 1.5 mg/kg, route oral. To be noted: rhesus monkey, plasma. The gist of the method: as §1
A short description of data set [15]: AUC in dog at 1.5 mg/kg, po. To be noted: plasma. On the set-up: dose 1.5 mg/kg, route oral. It is filed as ADME, organism-based, Canis lupus familiaris. The gist of the method: as §1
Data set [16] can be described thus: AUC in dog at 0.6 mg/kg, iv. On the set-up: dose 0.6 mg/kg, route intravenous. It counts as ADME, organism-based, Canis lupus familiaris. To be noted: plasma. The gist of the method:
as §1

The nature of data set [17]: AUC in monkey at 0.6 mg/kg, iv. It is filed as ADME, organism-based, Macaca mulatta. On the set-up: dose 0.6 mg/kg, route intravenous. The note with it: rhesus monkey, plasma. The gist of the method: as §1
Data set [18] can be described thus: AUC in rat at 7.5 mg/kg, po. It is filed as ADME, organism-based. Details: dose 7.5 mg/kg, route oral. To be noted: plasma. The gist of the method: as §1
A short description of data set [19]: AUC in rat at 6 mg/kg, iv. The note with it: plasma. It is filed as ADME, organism-based. On the set-up: dose 6 mg/kg, route intravenous. The gist of the method:
as §1

Regarding `C=CCNC(=O)C(=O)C(CCC)NC(=O)[C@@H]1[C@@H]2[C@H](CN1C(=O)[C@@H](NC(=O)NC(C)(C)C)C1CCCCC1)C2(Cl)Cl` (stereo partly specified), in data set [1], the Ki was determined as 0.1 µM.
Regarding `CC(C)(C)OC(=O)N[C@H](C(=O)N1C[C@H]2[C@@H]([C@H]1C(=O)NC(CC1CC1)C(=O)C(N)=O)C2(Cl)Cl)C1CCCCC1` (stereo partly specified), the half-life in data set [2] is 9.6 h; in data set [8], 4.4 h; in [11] it was 16 h. Moreover, the bioavailability in data set [3] worked out at 8%; in data set [10], 2%; in data set [12], 26%. Further, in data set [1], affinity was put at a Ki of 0.011 µM. The exposure (AUC) in data set [4] turned out to be 2.6 µM·h; in data set [5] it was 10.7 µM·h; in [6], 1.2 µM·h; in data set [7] it was 0.07 µM·h; in [9] it was 0.13 µM·h; in data set [13], 2.7 µM·h. Besides, in the data set with Hepatitis C virus, the EC50 worked out at 0.5 µM.
Regarding `C[C@@H](NC(=O)N[C@H](C(=O)N1C[C@H]2[C@@H]([C@H]1C(=O)NC(CC1CCC1)C(=O)C(N)=O)C2(Cl)Cl)C1CCCCC1)C(C)(C)C` (stereo partly specified), in [1], the affinity, expressed as Ki, was 0.01 µM. Also, the EC50 in the data set with Hepatitis C virus amounted to 0.04 µM.
Consider `CC(C)(OC(=O)N[C@H](C(=O)N1C[C@H]2[C@@H]([C@H]1C(=O)NC(CC1CCC1)C(=O)C(N)=O)C2(Cl)Cl)C1CCCCC1)C(F)(F)F` (stereo partly specified), for which the inhibition constant (Ki) in data set [1] is 0.065 µM.
In data set [1], `CC(C)(C)NC(=O)N[C@H](C(=O)N1C[C@H]2[C@@H]([C@H]1C(=O)NC(CC1CCC1)C(=O)C(N)=O)C2(Cl)Cl)C1Cc2ccccc2C1` (stereo partly specified) returned an inhibition constant Ki of 0.03 µM.
On the same count and under the same terms, for `C=CCNC(=O)C(=O)C(CCC)NC(=O)[C@@H]1[C@@H]2[C@H](CN1C(=O)[C@@H](NC(=O)OC(C)(C)C)C1CCCCC1)C2(Cl)Cl` (stereo partly specified) the value was 0.09 µM.
On to `CC(C)(C)OC(=O)N[C@H](C(=O)N1C[C@H]2[C@@H]([C@H]1C(=O)NC(CC1CCC1)C(=O)C(N)=O)C2(Cl)Cl)C(C)(C)C` (stereo partly specified), for which the half-life in data set [2] is 1.1 h; in data set [8], 5.6 h; in [11] it was 6.3 h. For the same compound, the bioavailability in data set [3] amounted to 50%; in [10], 10%; in [12] it was 12%. The compound further had an inhibition constant Ki in [1] of 0.009 µM. In addition, the area under the curve (AUC) in [4] is 4.5 µM·h; in data set [5] it was 2.6 µM·h; in data set [6], 1.2 µM·h; in data set [7], 0.61 µM·h; in data set [9], 0.77 µM·h; in data set [13], 0.3 µM·h. For the same compound, in the data set with Hepatitis C virus, a half-maximal effect (EC50) was put at 0.1 µM.
`NC(=O)C(=O)C(CC1CCC1)NC(=O)[C@@H]1[C@@H]2[C@H](CN1C(=O)[C@@H](NC(=O)NC1CCCCC1)C1CCCCC1)C2(Cl)Cl` (stereo partly specified): in [1], the Ki was 0.015 µM.
In data set [1], `CCCC(NC(=O)[C@@H]1[C@@H]2[C@H](CN1C(=O)[C@@H](NC(=O)NC(C)(C)C)C1CCCCC1)C2(Cl)Cl)C(=O)C(N)=O` (stereo partly specified) returned an inhibitory constant (Ki) of 0.02 µM.
On the same count and under the same terms, for `CC(C)(C)OC(=O)N[C@H](C(=O)N1C[C@H]2[C@@H]([C@H]1C(=O)NC(CC1CCC1)C(=O)C(N)=O)C2(Cl)Cl)C1Cc2ccccc2C1` (stereo partly specified) the value was 0.06 µM.
In data set [1], `NC(=O)C(=O)C(CC1CCC1)NC(=O)[C@@H]1[C@@H]2[C@H](CN1C(=O)[C@@H](NC(=O)OC1CC3CCC1C3)C1CCCCC1)C2(Cl)Cl` (stereo partly specified) came in with a Ki of 0.06 µM. This compound displayed an AUC in [13] of 0.75 µM·h. Also, the EC50 with Hepatitis C virus is 0.2 µM.
Regarding `CC(C)(C)NC(=O)N[C@H](C(=O)N1C[C@H]2[C@@H]([C@H]1C(=O)NC(CC1CCC1)C(=O)C(N)=O)C2(Cl)Cl)C1CCCCC1` (stereo partly specified), the affinity in data set [1], expressed as Ki, was 0.006 µM. The compound further came in with an exposure (AUC) in [13] of 0.32 µM·h. This compound also gave an EC50 in the data set with Hepatitis C virus of 0.3 µM.
Consider `CCCC(NC(=O)[C@@H]1[C@@H]2[C@H](CN1C(=O)[C@@H](NC(=O)OC(C)(C)C)C1CCCCC1)C2(Cl)Cl)C(=O)C(N)=O` (stereo partly specified), for which affinity in [1] was put at a Ki of 0.036 µM.
Turning to `CC(C)(C)OC(=O)N[C@H](C(=O)N1C[C@H]2[C@@H]([C@H]1C(=O)NC(CC1CCC1)C(=O)C(N)=O)C2(Cl)Cl)C1CCCCC1` (stereo partly specified), the half-life in data set [2] was 1.9 h; in data set [11], 4.7 h. In addition, the area under the curve (AUC) in [14] came to 0.06 µM·h; in data set [15], 0.1 µM·h; in [16], 2 µM·h; in data set [13], 2.4 µM·h; in [17], 0.6 µM·h. Also, the bioavailability in [3] was determined as 4%; in data set [10], 2%. In addition, the inhibition constant (Ki) in data set [1] turned out to be 0.017 µM. In the data set on Hepatitis C virus, the midpoint of the response, the EC50, lay at 0.3 µM.
On to `C=CCCC(NC(=O)[C@@H]1[C@@H]2[C@H](CN1C(=O)[C@@H](NC(=O)NC(C)(C)C)C1CCCCC1)C2(Cl)Cl)C(=O)C(=O)NCC=C` (stereo partly specified), for which the affinity in [1] corresponds to a Ki of 0.044 µM.
Regarding `CC(C)(C)NC(=O)N[C@H](C(=O)N1C[C@H]2[C@@H]([C@H]1C(=O)NC(CC1CCC1)C(=O)C(N)=O)C2(Cl)Cl)C(C)(C)C` (stereo partly specified), the figures for the AUC in data set [18] and in data set [19] were 0.12 µM·h and 1.9 µM·h, respectively. Moreover, the inhibition constant (Ki) in data set [1] came to 0.007 µM. The compound further showed a half-life in data set [8] of 2.7 h. Besides, in [12], the bioavailability came to 5%. A half-maximal effect in the data set with Hepatitis C virus (EC50) was put at 0.2 µM.
`CN(C)C(=O)[C@@H](NC(=O)CNC(=O)C(=O)C(CC1CC1)NC(=O)[C@@H]1[C@@H]2[C@H](CN1C(=O)[C@@H](NC(=O)OC(C)(C)C)C1CCCCC1)C2(Cl)Cl)c1ccccc1` (stereo partly drawn) (Boc-[Chg][Pro(3S,4R-CCl2)][X1]G[Phg]-NMe2): in data set [1], the Ki was 0.007 µM.
Same read-out and setting: next, `CN(C)C(=O)[C@@H](NC(=O)CNC(=O)C(=O)C(CC1CCC1)NC(=O)[C@@H]1[C@@H]2[C@H](CN1C(=O)[C@@H](NC(=O)OC(C)(C)C)C1CCCCC1)C2(Cl)Cl)c1ccccc1` (stereo partly drawn) (Boc-[Chg][Pro(3S,4R-CCl2)][X2]G[Phg]-NMe2): 0.009 µM; `CCCC(NC(=O)[C@@H]1[C@@H]2[C@H](CN1C(=O)[C@@H](NC(=O)OC(C)(C)C)C1CCCCC1)C2(Cl)Cl)C(=O)C(=O)NCC(=O)N[C@H](C(=O)N(C)C)c1ccccc1` (stereo partly drawn) (Boc-[Chg][Pro(3S,4R-CCl2)][X3]G[Phg]-NMe2): 0.015 µM.
Regarding `CN(C)C(=O)[C@@H](NC(=O)CNC(=O)C(=O)C(CC1CC1)NC(=O)[C@@H]1[C@@H]2[C@H](CN1C(=O)[C@@H](NC(=O)OC(C)(C)C)C(C)(C)C)C2(C)C)c1ccccc1` (stereo partly drawn) (Boc-[Tle][Pro(3R,4S-CMe2)][X1]G[Phg]-NMe2), the bioavailability in [3] was 1%; in data set [12], 4%. In data set [1], this compound gave a Ki of 0.0038 µM. In the data set on Hepatitis C virus, this compound returned an EC50 of 0.04 µM.
Turning to `CC(C)(C)NC(=O)N[C@H](C(=O)N1C[C@H]2[C@@H]([C@H]1C(=O)NC(CC1CCC1)C(=O)C(N)=O)C2(C)C)C(C)(C)C` (stereo partly specified) [BOCEPREVIR], the Ki in [1] worked out at 0.014 µM. Further, it took 0.2 µM to reach a half-maximal effect in the data set with Hepatitis C virus (EC50).

One may read the Ki as a dissociation constant, usually derived from enzyme kinetics or from competition with a known ligand. As usually defined, the half-life is the time needed for the level to fall by half in the phase considered. For orientation: bioavailability means dose-corrected exposure relative to a reference, in per cent. As usually defined, the AUC is concentration integrated over time. In general, EC50 refers to the midpoint of the concentration-response curve.
